CR mimetic SO: reduction of superoxide in aged yeast, primary screen, HTS; hit rate 0.18% among 330,000; S. cerevisiae aged cells, superoxide DHE fluorescence; stronger effect = lower value; superoxide response (% of plate mean), % at 10 µM;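 active means superoxide response under a set limit, about three screen SD below normal, cut at about 65% in these data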;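 further: yeast aged for seven days with compound at 30 °C before DHE staining; 100% = average MFI of all compound-treated wells on the plate with controls excluded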
VIM-2 inh: VIM-2 metallo-beta-lactamase inhibitors, primary screen, biochemical, epi-absorbance readout, Pseudomonas aeruginosa enzyme | purified VIM-2, nitrocefin hydrolysis, epi-absorbance fluorescence | hit rate 0.89% among 290,000 | inhibition, % at 5.6 µM | AID 1527, 2009;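 active means inhibition above the mean of all tested compounds plus 3 SD, cutoff set per screening run, cut at about 7.5% in these data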;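 further: red hydrolysis product quenches plate fluorescence so inhibitors raise well fluorescence; 0% = enzyme with DMSO and 100% = DMSO without enzyme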
PHOSPHO1 inh: PubChem AID 1565 | recombinant PHOSPHO1, absorbance phosphatase assay | inhibition, % at 13.3 µM | Phosphoethanolamine/phosphocholine phosphatase (Homo sapiens), Q8TCT1 | hit rate 1.1% among 290,000; in the data active means inhibition above about 60%
Target sequence (Q8TCT1 whole entry, looked up): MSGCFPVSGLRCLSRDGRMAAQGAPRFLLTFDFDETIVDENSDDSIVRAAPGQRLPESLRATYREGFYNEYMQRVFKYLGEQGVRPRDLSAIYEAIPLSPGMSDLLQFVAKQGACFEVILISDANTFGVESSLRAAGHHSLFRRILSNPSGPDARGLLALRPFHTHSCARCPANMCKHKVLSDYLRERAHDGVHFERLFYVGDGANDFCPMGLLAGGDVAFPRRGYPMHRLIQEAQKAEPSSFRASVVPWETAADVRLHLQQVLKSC
PvdQ inh: P. aeruginosa PvdQ acylase inhibitors, primary screen, biochemical, fluorescence, plate reader and imaging, single point; inhibition, % at 10 µM; AID 488965, 2010; purified PvdQ acylase; hit rate 0.063% among 340,000; in the data active means inhibition above about 30%, passing the limit was not always enough;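 further: 0% = vehicle neutral wells and 100% = reference inhibitor wells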
IMP-1 inh: IMP-1 metallo-beta-lactamase inhibitors, primary screen, biochemical, epi-absorbance readout, Pseudomonas aeruginosa enzyme | hit rate 0.45% among 290,000 | inhibition, % at 5.6 µM | purified IMP-1, nitrocefin hydrolysis, epi-absorbance fluorescence | metallo-beta-lactamase IMP-1 (Pseudomonas aeruginosa);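 active means inhibition above the mean plus 3 SD of all compounds in the same screening run, cut at about 4.5% in these data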;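 further: 0% = IMP-1 with DMSO and 100% = DMSO wells lacking enzyme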
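System – purified recombinant IMP-1 beta-lactamase · Input – IMP-1 dispensed at 0.2 nM · Timing – 15 min preincubation plus 25 min reaction at 25 °C · Signal – Epi-absorbance fluorescence, 480 nm excitation, 530 nm emission · Measure – percent IMP-1 inhibition derived from blank-referenced optical density · Controls – Enzyme-plus-DMSO low control, enzyme-free DMSO high control · Replication – singlicate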
Numbers without * were called inactive; . = no result shown. The list is not random: actives were taken first. Their share in the collection is about 2.2%.

SMILES	CR mimetic SO	VIM-2 inh	PHOSPHO1 inh	PvdQ inh	IMP-1 inh
O=C(CSc1ccc2nnc(-c3cccc(F)c3)n2n1)NCc1ccco1	122	2	65*	-8	0
C=CCNC(=S)NNC(=O)c1ccccc1	104	-3	29	-3	-4
O=C(NCc1ccco1)c1cccn2c(=O)c3cc4ccccc4cc3nc12	.	4	100*	.	-3
O=[N+]([O-])c1cc2oc3c(c2c(C=NCc2ccccc2)c1O)CCCC3	100	-4	-2	-7	1
O=C(NC1CCCCCC1)c1c(O)c2cccc3c2n(c1=O)CCC3	.	.	-3	.	.
Oc1c(CN2CCCCC2)cc(COCc2ccccc2)c2cccnc12	100	12*	30	1	-2
O=C(CN1CCOCC1)N/N=C/c1ccccc1	94	1	60*	2	-1
Cc1ccc(S(=O)(=O)Nc2cccc(C(=O)N3CCC(C(N)=O)CC3)c2)cc1	98	.	.	10	.
Cc1ccsc1C(=O)NNC(=S)NCC(C)C	89	-6	12	8	-4
O=C(/C=C/c1cccs1)c1cc(Cl)ccc1O	130	-4	32	77*	-3
CCNC(=S)NNC(=O)c1ccc(OC(F)F)cc1	95	-5	73*	4	-3
CN(CC(=O)Nc1ccccc1C(=O)NC1CC1)Cc1ccc(N(C)C)cc1	73	.	.	-9	.
Cc1ccc(Cn2cccc(NC(=O)NC3CCCCC3)c2=O)cc1	102	-2	66*	-17	-1
Cc1cc(Nc2ccc(F)cc2Cl)n2nc(C)nc2n1	99	3	11	-20	-4
O=C(CN1CSCC1=O)N1CCN(S(=O)(=O)c2ccc(Cl)cc2)CC1	90	.	.	-14	.
COc1ccc(NC(=O)CON=CC(=O)Nc2ccc(C)cc2)c(OC)c1	111	.	.	-14	.
CCOC(=O)c1cc(C)sc1/N=C/C1C(=O)CC(C)(C)CC1=O	101	-6	9	11	-3
N=C(N)c1ccc(/C=C/c2ccc(C(=N)N)cc2O)cc1	97	4	33	7	5.7*
CC[C@H](C)[C@@H](NC(=O)O[C@@H]1C(=O)c2cc(Br)ccc2O[C@H]1c1cccc(OC)c1)C(=O)OC	96	-1	6	.	1
COC(=O)c1ccc(CSc2ccc3nnc(-c4cccc(F)c4)n3n2)o1	109	8.4*	10	-3	-3
C=CCNC(=S)NNC(=O)c1csc(C)c1CC	89	-6	81*	-5	-4
COc1cc(C)c(S(=O)(=O)NOCc2ccccc2)c(C)c1C	103	-2	29	4	-3
CCOC(=O)Cc1csc(-n2sc3ccccc3c2=O)n1	91	-2	96*	-4	-3
Cc1ccc(NC2=NC3(CCCCC3)N=C(N)N2)c(C)c1	100	-4	7	-7	-4
COc1ccc(CCNc2c(C)c(C)nc3ncnn23)cc1	102	8.8*	42	-24	-2
SMILES	CR mimetic SO	VIM-2 inh	PHOSPHO1 inh	PvdQ inh	IMP-1 inh
CCC(O)C1CCN(C(=O)c2ccc(OC3CCN(Cc4ccccn4)CC3)cc2)CC1 (stereo not drawn)	105	-1	70*	-11	-4
COc1ccc(/C=C2/CCC(CN3CCOCC3)C2=O)cc1 (stereo not drawn)	.	.	.	-15	.
CS(=O)(=O)c1ccc(-c2cn3cc(C(=O)O)ccc3n2)cc1	96	0	61*	-15	-2
Cc1ccc(C(=O)N2CCCC(Nc3ccc(F)cc3)C2)cc1C (stereo not drawn)	103	-3	-2	4	1
CCOC(=O)c1c(C)[nH]c(C(=O)COC(=O)CNC(=O)c2ccc(Br)cc2)c1C	100	2	5	1	-2
Cc1cc(C(=O)CSc2nnc(-c3ccccc3F)o2)c(C)n1Cc1cccs1	92	-2	90*	-9	-2
CCOC(=O)CC(=O)CSc1ccc2nnc(-c3cccc(F)c3)n2n1	84	1	44	7	-4
O=C(c1cnn2c(-c3ccccc3)cc(-c3ccccc3)nc12)N1CCN(Cc2ccccc2)CC1	99	.	.	-9	.
CSc1ccc2nnc(-c3cccc(F)c3)n2n1	91	10.0*	56	0	0
O=C(c1ccccc1)N1CCOC(O)(c2ccccc2)C1c1ccccc1 (stereo not drawn)	.	.	.	-28	.
CC1(C)Cc2c(sc3c2c(N)nc(=S)n3Cc2ccccc2)CO1	98	0	-32	.	-2
COCc1ccc(C(=O)N2CCCC(N(C)CCc3ccc(OC)c(OC)c3)C2)s1 (stereo not drawn)	111	-3	18	-8	-1
Cc1ccc(S(=O)(=O)Cc2cc(F)c([N+](=O)[O-])cc2[N+](=O)[O-])cc1	115	3	27	-14	3
CC(C)(C)c1ccc(-c2nc(C=O)c3ccccn23)cc1	104	-2	5	-9	-3
CCOC(=O)c1c(NC(=O)c2cc(-c3ccc(O)cc3)on2)sc(C(C)=O)c1C	113	0	6	1	2
COc1ccc(-c2oc(NC(=O)CSc3ncn[nH]3)c(C#N)c2-c2ccc(OC)cc2)cc1	90	-5	71*	-60	-3
COc1ccccc1N1CCN(C(=O)CCCN2C(=O)c3cccc4cccc(c34)C2=O)CC1	80	-1	-9	-7	-3
CCC12CCCN3CCC4(C(=C(C(=O)OC)C1)Nc1ccccc14)C32 (stereo not drawn)	.	-4	99*	12	-3
COc1ccc(-c2cn3c(C)c(C(=O)Nc4ccncc4)sc3n2)cc1	92	0	94*	-16	-1
CC(C)C1Nc2ccc(S(N)(=O)=O)cc2C2C=CCC21 (stereo not drawn)	96	-3	20	-9	-3
CC(C)CNC(=S)NNC(=O)c1csc2ccccc12	97	-2	88*	3	-3
O=C(NCc1ccco1)c1cnc2ccccn2c1=O	100	-2	8	-11	-4
COc1ccc(C2CC(=O)N3CN(c4ccc(C)c(Cl)c4)CSC3=C2C#N)cc1 (stereo not drawn)	84	0	83*	2	-4
COCCNC(=O)c1cc2c(=O)n3cccc(C)c3nc2n1C	106	.	33	-13	.
NC(=O)NC(CC(=O)NNC(=O)c1cccs1)c1ccc(Cl)cc1 (stereo not drawn)	124	.	.	-17	.
Cc1ccc(C(=O)NNC(=O)c2n[nH]c(=O)c3ccccc23)cc1C	112	.	.	-14	.
Cc1cc(Nc2cccc(F)c2)n2nc(C)nc2n1	103	4	-7	-2	-3
Cc1cccc(N/C(N)=N/c2nc(C(F)(F)F)cc(=O)[nH]2)c1C	91	1	10	-2	-2

Screening results deposited in PubChem BioAssay by several laboratories.
